Measured values from ChEMBL document CHEMBL1145243, “Synthesis and bladder smooth muscle relaxing properties of substituted 3-amino-4-aryl-(and aralkyl-)cyclobut-3-ene-1,2-diones” (Bioorg Med Chem Lett, 2005).

Legend:
Type in all cases: functional
[1] = species on record: Rattus norvegicus; assay: In vitro inhibitory concentration required to relax KCl-induced contractions in rat bladder detrusor muscle strips
[2] = species on record: Rattus norvegicus; assay: Percent of reversal of rat bladder detrusor muscle relaxation (resulting from compound treatment) by addition of glyburide
[3] = species on record: Rattus norvegicus; assay: In vitro inhibitory concentration required to relax KCl-induced contractions in rat aortic rings; conditions: Aorta
Method in brief: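 Rat aortic rings were contracted with KCl and then exposed to drug. The value is the drug concentration (μM) that relaxed the KCl-induced contraction by 50%, reported ± SE.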

[4] = Rattus norvegicus, read-out: IC50

Structure (SMILES): CCC(C)(C)Nc1c(-c2cccnc2)c(=O)c1=O
- IC50 [1, 4]: > 30 µM
- Reversal [2]: 0%

Structure (SMILES): COc1ccc(Cc2c(NC(C)C(C)(C)C)c(=O)c2=O)cc1 (stereo not given)
- IC50 [1, 4]: > 30 µM
- Reversal [2]: 0%

Structure (SMILES): CC(Nc1c(/C=C/c2ccc(Br)cc2)c(=O)c1=O)C(C)(C)C (stereo not given)
- IC50 [1, 4]: > 30 µM
- Reversal [2]: 25%

Structure (SMILES): CC(Nc1c(/C=C/c2ccc(C#N)cc2)c(=O)c1=O)C(C)(C)C (stereo not given)
- IC50 [1, 4]: 2.94 µM
- Reversal [2]: 0%

Structure (SMILES): COc1ccc(-c2c(NC(C)c3ccccc3)c(=O)c2=O)cc1 (stereo not given)
- IC50 [1, 4]: 27 µM
- Reversal [2]: 0%

Structure (SMILES): CC(Nc1c(Cc2ccc(C#N)cc2)c(=O)c1=O)C(C)(C)C (stereo not given)
- IC50 [1, 4]: > 30 µM
- Reversal [2]: 0%

Structure (SMILES): CCC(C)(C)/N=c1/c(-c2cccc(OC)c2)c(O)c1=O
- IC50 [1]: Contracted
- IC50 [1, 4]: > 30 µM

Structure (SMILES): COc1ccc(C(C(C)=O)c2c(NC(C)C(C)(C)C)c(=O)c2=O)cc1 (stereo not given)
- IC50 [1, 4]: > 30 µM
- Reversal [2]: 0%

Structure (SMILES): CC(=O)C(c1ccc(C(F)(F)F)cc1)c1c(NC(C)C(C)(C)C)c(=O)c1=O (stereo not given)
- IC50 [1, 4]: 16.2 µM
- Reversal [2]: 0%

Structure (SMILES): COc1ccc(-c2c(NCCc3cccc(C(F)(F)F)c3)c(=O)c2=O)cc1
- IC50 [1, 4]: > 30 µM
- Reversal [2]: 0%

Structure (SMILES): CCc1cc(C#N)ccc1Nc1c(N[C@H](C)C(C)(C)C)c(=O)c1=O
- IC50 [1, 4]: 0.09 µM
- IC50 [3]: 0.017 µM
- Reversal [2]: 77%

Structure (SMILES): COc1ccc(-c2c(NCC(C)c3ccccc3)c(=O)c2=O)cc1 (stereo not given)
- IC50 [1, 4]: > 30 µM
- Reversal [2]: 0%

Structure (SMILES): CCC(C)(C)/N=c1/c(-c2ccc(OC)cc2)c(O)c1=O
- IC50 [1, 4]: 2.5 µM
- IC50 [3]: 37.6 µM
- Reversal [2]: 0%

Structure (SMILES): CCC(C)(C)Nc1c(-c2ccc(OCCCc3ccccc3)cc2)c(=O)c1=O
- IC50 [1]: Contracted

Structure (SMILES): COc1ccc(-c2c(N(C)C(C)C)c(=O)c2=O)cc1
- IC50 [1, 4]: 12 µM
- IC50 [3]: 46.2 µM
- Reversal [2]: 0%

Structure (SMILES): C[C@@H](Nc1c(Nc2ccc(C#N)cc2)c(=O)c1=O)C(C)(C)C
- IC50 [1, 4]: 0.37 µM
- IC50 [3]: 0.064 µM
- Reversal [2]: 110%
